Data: ChEMBL document CHEMBL4715729, “UPLC-QTOFMS(E)-Guided Dereplication of the Endangered Chinese Species Garcinia paucinervis to Identify Additional Benzophenone Derivatives” (J Nat Prod, 2016)

What was measured:
Format in all cases: functional, cell-based
MDA-MB-231 = assay: Cytotoxicity against human MDA-MB-231 cells assessed as reduction in cell viability measured after 48 hrs by WST assay; settings: MDA-MB-231, 48 h
Method in brief: (§1)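 Cells grown at 37 °C, 5% CO2 with 10% fetal calf serum and penicillin/streptomycin: MCF7 and MDA-MB-231 in DMEM glucose, SKBR3 in DMEM F12 glutamine. Seeded at 12×10^3 cells/well, dosed after 24 h at 5–200 μM from DMSO stocks (DMSO […]) for 48 h. Doxorubicin positive control. Read-out was 10% WST for 1 h in the dark, absorbance at 440 nm. Triplicate, % inhibition versus control, IC50 estimated.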

SK-BR-3 = assay: Cytotoxicity against human SK-BR-3 cells assessed as reduction in cell viability measured after 48 hrs by WST assay; settings: SK-BR-3, 48 h; method in brief: as §1
MCF7 = assay: Cytotoxicity against human MCF7 cells assessed as reduction in cell viability measured after 48 hrs by WST assay; settings: MCF7, 48 h; method in brief: as §1

Measured: IC50

CC(C)=CCC/C(C)=C/CC1(CC=C(C)C)C(=O)C(C(=O)c2ccc(O)c(O)c2)=C2OC(C)(C)C(O)C3OC23C1=O (stereo not given)
< 10 µM: all assays above

CC(C)=CCC/C(C)=C/C[C@@]1(CC=C(C)C)C(=O)C2=C(OC(C)(C)C[C@H]2c2occc(=O)c2O)C(C(=O)c2ccc(O)c(O)c2)=C1O
< 10 µM: all assays above

CC(C)=CCC/C(C)=C/C[C@]1(CC=C(C)C)C(=O)C(O)=C(C(=O)c2ccc(O)c(O)c2)C1=O
< 10 µM: all assays above

CC(C)=CCC/C(C)=C/CC1(CC=C(C)C)C(=O)C(C(=O)c2ccc(O)c(O)c2)=C2OC(C)(C)CC3OC23C1=O (stereo not given)
< 10 µM: all assays above

CC(C)=CCC/C(C)=C/C[C@]1(CC=C(C)C)C(=O)C2=C(OC(C)(C)C[C@H]2c2occc(=O)c2O)C(C(=O)c2ccc(O)c(O)c2)=C1O
< 10 µM: all assays above
